Laboratory results reported in ChEMBL document CHEMBL4837227, “Discovery and development of 2-aminobenzimidazoles as potent antimalarials” (Eur J Med Chem, 2021).
pIC50: −log10 of the molar value. In brackets after ≈: the same amount, converted by molar mass. Activity calls are given as the source filed them. The rule behind the calls is not given here.

How the values were obtained:
Plasmodium falciparum [1] = test: Antimalarial activity against Plasmodium falciparum 3D7 assessed as reduction in parasite growth measured after 72 hrs by Monash assay based fluorescence analysis; type: functional, organism-based; conditions: 3D7, 72 h
How it was run: (§1)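 Asynchronous P. falciparum cultures were grown continuously in complete RPMI with 25 mM HEPES, 0.5% Albumax II, 0.37 mM hypoxanthine and 2.0 g/l bicarbonate. They were exposed to serially diluted compound for 72 h. Controls were DMSO (0.01%) and a reference positive control. Fluorescence was read after 2 h in the dark at room temperature. IC50 is mean SEM from technical duplicate or triplicate, at least three biological replicates.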

[2] = system: Plasmodium falciparum 3D7; test: Binding affinity to Plasmodium falciparum 3D7 AMA1 (104 to 438 residues) expressed in Escherichia coli BL21(DE3) by surface plasmon resonance assay
[3] = Kinetic solubility of the compound at pH 2 measured after 30 mins by nephelometry; type: physicochemical; conditions: buffer, read-out: Kinetic_solubility
How it was run: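 Compound in DMSO was spiked into 0.01 M HCl (pH ~2.0) at a final DMSO of 1%. After 30 min, nephelometry gave a solubility range.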

[4] = Selectivity index, ratio of IC50 for cytotoxicity against human HEK293 cells to antiplasmodial activity against Plasmodium falciparum 3D7; type: toxicity, cell-based; conditions: read-out: Ratio IC50
[5] = Metabolic stability in human liver microsomes assessed as intrinsic clearance at 1 uM measured per mg protein after 60 mins in presence of NADPH regenerating system by LC-MS analysis; type: ADME, Microsome; conditions: read-out: CLH
How it was run: (§2)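 Compound was incubated at 37 °C with liver microsomes at 0.4 mg/mL protein. The reaction was started with an NADPH-regenerating system and quenched at time points over 60 min with acetonitrile containing diazepam as internal standard. No-NADPH controls were quenched at 2, 30 and 60 min.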

Plasmodium falciparum [6] = test: Antimalarial activity against artemisinin-resistant Plasmodium falciparum Cam3.II^C580Y expressing K13 mutant assessed as reduction in parasite growth measured after 72 hrs by Monash assay based fluorescence analysis; type: functional, organism-based
How it was run: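 Asynchronous culture, 72 h compound exposure. Compounds prepared at […] (twice the top concentration) in complete RPMI (25 mM HEPES, 0.5% Albumax II, 0.37 mM hypoxanthine, sodium bicarbonate), then serially diluted. Fluorescence read after 2 h room-temperature dark incubation. Negative control 0.01% DMSO. IC50 as mean SEM, n ≥ 3 biological replicates, each in technical duplicate or triplicate.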

[7] = Metabolic stability in mouse liver microsomes assessed as intrinsic clearance at 1 uM measured per mg protein for 60 mins in presence of NADPH regenerating system by LC-MS analysis; type: ADME, Microsome; conditions: read-out: CLH; how it was run: as §2
[8] = Kinetic solubility of the compound at pH 6.5 measured after 30 mins by nephelometry; conditions: buffer, read-out: Kinetic_solubility
HEK293 = test: Cytotoxicity against human HEK293 cells assessed as reduction in cell viability at 50 uM measured after 24 hrs by MTT assay; conditions: hek293, 24 h
Plasmodium falciparum [9] = test: Antimalarial activity against artemisinin-sensitive Plasmodium falciparum Cam3.II^rev expressing wild type K13 assessed as reduction in parasite growth measured after 72 hrs by Monash assay based fluorescence analysis; type: functional, organism-based; how it was run: as §1
[10] = Metabolic stability in human liver microsomes assessed as half-life at 1 uM measured for 60 mins in presence of NADPH regenerating system by LC-MS analysis; type: ADME, Microsome; how it was run: as §2
[11] = Metabolic stability in mouse liver microsomes assessed as half-life at 1 uM measured for 60 mins in presence of NADPH regenerating system by LC-MS analysis; type: ADME, Microsome; how it was run: as §2
Plasmodium falciparum [12] = test: Antiplasmodial activity against PfATP4 inhibitor SJ557733-resistant Plasmodium falciparum Dd2 assessed as reduction in parasite growth incubated for 72 hrs by Griffith assay based fluorescence analysis; type: functional, organism-based; conditions: Dd2, 72 h
How it was run: (§3)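 22-point dose-response, 3 per log, final 40 µM top, 0.4% DMSO. 72 h at 37 °C under 90% N2/5% CO2/5% O2. DAPI stain, confocal imaging. IC50 from 4-parameter fit normalised to in-plate puromycin and DMSO controls.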

Plasmodium falciparum [13] = test: Antimalarial activity against synchronous ring stage of Plasmodium falciparum Dd2 assessed as parasite growth inhibition incubated for 72 hrs by Griffith assay based fluorescence analysis; type: functional, organism-based; conditions: Dd2, 72 h; how it was run: as §3
[14] = Selectivity index, ratio of IC50 for antimalarial activity against Plasmodium falciparum Dd2 to IC50 of antimalarial activity against Plasmodium falciparum 3D7; type: functional
Plasmodium falciparum [15] = test: Antimalarial activity against synchronous ring stage of Plasmodium falciparum 3D7 assessed as parasite growth inhibition incubated for 72 hrs by Griffith assay based fluorescence analysis; type: functional, organism-based; conditions: 3D7, 72 h; how it was run: as §3
Plasmodium falciparum [16] = test: Selectivity index, ratio of IC50 for antimalarial activity against PfATP4 inhibitor SJ557733-resistant Plasmodium falciparum Dd2 to IC50 of antimalarial activity against Plasmodium falciparum Dd2; type: functional

## Nc1ccccc1-n1c(S)nc2ccccc21
Plasmodium falciparum [1]
  pIC50: < 6.30

## COc1cccc(-n2c(N)nc3ccccc32)c1
Plasmodium falciparum [1]
  pIC50: < 6.30
[2]
  Activity: inactive

## Nc1nc2ccccc2n1-c1ccncc1O
Plasmodium falciparum [1]
  pIC50: < 6.30

## Oc1ccccc1-n1c(NCC2CC2)nc2ccccc21
Plasmodium falciparum [1]
  pIC50: < 6.30

## CC(C)Nc1nc2ccccc2n1-c1ccccc1O
Plasmodium falciparum [1]
  pIC50: < 6.30

## Cc1ccc(-n2c(N)nc3ccccc32)cc1
Plasmodium falciparum [1]
  pIC50: < 6.30
[2]
  Activity: inactive

## Nc1nc2cccnc2n1-c1ccccc1O
Plasmodium falciparum [1]
  pIC50: < 6.30

## Nc1nc2ccccc2n1[C@H]1CCCC[C@@H]1O
Plasmodium falciparum [1]
  pIC50: < 6.30

## Cc1cccc(-n2c(N)nc3ccccc32)c1O
Plasmodium falciparum [1]
  pIC50: 7.21

## CCNc1nc2ccccc2n1-c1ccccc1O
Plasmodium falciparum [1]
  pIC50: < 6.30

## Oc1ccccc1-n1c(NCC2CCCCC2)nc2ccccc21
Plasmodium falciparum [1]
  pIC50: 6.65

## Cc1cc(C)c(O)c(-n2c(N)nc3ccccc32)c1
[3]
  solubility kinetic at 0.5 h: > 100 µg/mL
[4]
  selectivity ratio: > 1000
[5]
  microsomal CLint at 1 µM: 10 µL/min/mg
Plasmodium falciparum [6]
  pIC50: 6.86
[7]
  microsomal CLint at 1 µM: 476 µL/min/mg
[8]
  solubility kinetic at 0.5 h: 12.5 µg/mL (≈ 49.3 µM)
Plasmodium falciparum [1]
  pIC50: 7.64
HEK293
  Activity: Non-Toxic
Plasmodium falciparum [9]
  pIC50: 6.88
[10]
  half-life at 1 µM: 2.88 h
[11]
  half-life at 1 µM: 0.0667 h

## Cc1ccc(-n2c(N)nc3ccccc32)c(O)c1
Plasmodium falciparum [12]
  pIC50: 7.76
[3]
  solubility kinetic at 0.5 h: > 100 µg/mL
Plasmodium falciparum [13]
  pIC50: 7.50
[4]
  selectivity ratio: > 1000
[5]
  microsomal CLint at 1 µM: 11 µL/min/mg
Plasmodium falciparum [6]
  pIC50: 7.09
[14]
  Ratio IC50: 2.3
Plasmodium falciparum [15]
  pIC50: 7.87
Plasmodium falciparum [16]
  Ratio IC50: 0.5
[7]
  microsomal CLint at 1 µM: 97 µL/min/mg
[8]
  solubility kinetic at 0.5 h: 25 µg/mL (≈ 104 µM)
Plasmodium falciparum [1]
  pIC50: 7.38
HEK293
  Activity: Non-Toxic
Plasmodium falciparum [9]
  pIC50: 6.85
[10]
  half-life at 1 µM: 2.7 h
[11]
  half-life at 1 µM: 0.3 h

## Nc1nc2ccccc2n1-c1ccc(Cl)cc1O
Plasmodium falciparum [1]
  pIC50: 6.79

## Cc1cc(O)c(-n2c(N)nc3ccccc32)cc1C
[3]
  solubility kinetic at 0.5 h: > 100 µg/mL
[4]
  selectivity ratio: > 1000
[5]
  microsomal CLint at 1 µM: 13 µL/min/mg
Plasmodium falciparum [6]
  pIC50: 7.20
[7]
  microsomal CLint at 1 µM: 76 µL/min/mg
[8]
  solubility kinetic at 0.5 h: 12.5 µg/mL (≈ 49.3 µM)
Plasmodium falciparum [1]
  pIC50: 8.19
HEK293
  Activity: Non-Toxic
Plasmodium falciparum [9]
  pIC50: 7.33
[10]
  half-life at 1 µM: 2.15 h
[11]
  half-life at 1 µM: 0.383 h

## COc1ccc(O)c(-n2c(N)nc3ccccc32)c1
Plasmodium falciparum [1]
  pIC50: < 6.30

## COc1ccc2nc3cc(Cl)ccc3c(Nc3cc(CN4CCCC4)c(O)c(CN4CCCC4)c3)c2n1 [PYRONARIDINE]
Plasmodium falciparum [13]
  pIC50: 8.08
[14]
  Ratio IC50: 1.1
Plasmodium falciparum [15]
  pIC50: 8.13

## Nc1nc2ccccc2n1-c1ccc2cccnc2c1O
Plasmodium falciparum [1]
  pIC50: < 6.30

## C[C@H]1[C@@H](O)O[C@@H]2O[C@@]3(C)CC[C@H]4[C@H](C)CC[C@@H]1[C@@]24OO3 [ARTENIMOL]
Plasmodium falciparum [13]
  pIC50: 9.22
[14]
  Ratio IC50: 1.3
Plasmodium falciparum [15]
  pIC50: 9.40
Plasmodium falciparum [1]
  pIC50: 8.70

## Oc1ccccc1-n1c(NCc2ccccc2)nc2ccccc21
Plasmodium falciparum [1]
  pIC50: < 6.30

## Nc1nc2ccccc2n1-c1cccc(F)c1O
Plasmodium falciparum [1]
  pIC50: < 6.30

## COc1ccc(-n2c(N)nc3ccccc32)cc1
Plasmodium falciparum [1]
  pIC50: < 6.30
[2]
  Activity: inactive

## Nc1nc2ccccc2n1-c1c(O)cccc1Cl
Plasmodium falciparum [1]
  pIC50: < 6.30

## Nc1ccccc1-n1c(N)nc2ccccc21
Plasmodium falciparum [1]
  pIC50: < 6.30
[2]
  Activity: inactive

## Nc1nc2ccccc2n1-c1ccc(O)cc1
Plasmodium falciparum [1]
  pIC50: < 6.30
[2]
  Activity: inactive

## COc1cccc(-n2c(N)nc3ccccc32)c1O
Plasmodium falciparum [1]
  pIC50: 7.26

## Nc1ncccc1-c1ccccc1O
Plasmodium falciparum [1]
  pIC50: < 6.30

## Cc1ccc(O)c(-n2c(N)nc3ccccc32)c1
Plasmodium falciparum [1]
  pIC50: 7.25

## COc1cccc(O)c1-n1c(N)nc2ccccc21
Plasmodium falciparum [1]
  pIC50: 6.74

## Nc1nc2ccccc2n1-c1cc(F)ccc1O
Plasmodium falciparum [1]
  pIC50: 7.05

## Nc1ccccc1-n1c(O)nc2ccccc21
Plasmodium falciparum [1]
  pIC50: < 6.30

## CCCCNc1nc2ccccc2n1-c1ccccc1O
Plasmodium falciparum [1]
  pIC50: 6.56

## Nc1nc2ccccc2n1-c1ccc(F)cc1O
Plasmodium falciparum [1]
  pIC50: 6.73
